NRP1-CendR mod = modulators of CendR peptide binding to NRP-1, primary screen, biochemical, fluorescence polarization, uHTS; Neuropilin-1 (Homo sapiens), O14786; FAM-RPARPAR peptide binding to NRP-1; inhibition, % at 25 µM; hit rate 0.85% among 360,000; AID 602438, 2012;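 active = inhibition or corrected inhibition above about 18%, plus a signal ratio from 0.5 to 1.5, limit read from the data, passing the limit was not always enough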
PLC-gamma1 inh = PLC-gamma1 enzyme inhibitors, primary screen, biochemical, fluorescence, purified enzyme; hit rate 0.84% among 370,000; fluorogenic substrate; inhibition, % at 12.2 µM; 1-phosphatidylinositol 4,5-bisphosphate phosphodiesterase gamma-1 (Homo sapiens), P19174; in the data active = inhibition above about 9.5%
Tn7 DDE FP = inhibitors of Tn7 peptide binding to fibrin DD(E), primary screen, biochemical, fluorescence polarization, human fibrin, Tn7 probe. inhibition, % at 8.3 µM. FP displacement of FITC-Tn7 peptide from fibrin DD(E); 0% = median of compound wells per plate. Fibrinogen beta chain (Homo sapiens), P02675. hit rate 0.13% among 370,000;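 active = inhibition above the mean of compounds falling within the control limits plus 3 SD of them, cut at about 14% in these data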
Target sequence (P02675 whole entry, looked up): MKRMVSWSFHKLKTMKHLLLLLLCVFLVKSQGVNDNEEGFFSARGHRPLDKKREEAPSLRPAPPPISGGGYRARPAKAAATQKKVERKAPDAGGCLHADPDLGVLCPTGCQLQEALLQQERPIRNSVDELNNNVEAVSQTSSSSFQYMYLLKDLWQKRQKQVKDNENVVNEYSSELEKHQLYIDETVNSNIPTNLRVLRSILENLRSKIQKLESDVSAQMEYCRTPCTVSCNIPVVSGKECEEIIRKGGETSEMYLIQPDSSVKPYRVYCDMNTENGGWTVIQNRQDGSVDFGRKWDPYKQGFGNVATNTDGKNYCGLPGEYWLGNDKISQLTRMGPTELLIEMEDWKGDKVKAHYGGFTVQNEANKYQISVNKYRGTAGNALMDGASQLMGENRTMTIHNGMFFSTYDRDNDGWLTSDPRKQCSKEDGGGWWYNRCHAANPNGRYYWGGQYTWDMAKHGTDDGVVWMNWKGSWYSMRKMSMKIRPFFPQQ
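Test system – human fibrin DD(E) · Times – 10 min preincubation, 3 h with tracer, room temperature · Detection – fluorescence polarization of the labelled Tn7 tracer · Measure – percent inhibition normalized to high-control wells · Benchmarks – high control wells with 10 µM unlabelled Aha-Tn7 peptide (full inhibition) · Repeats – singlicate testing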
KLK7 zymogen act = proKLK7 zymogen activators, primary screen, biochemical, fluorescence intensity | hit rate 0.9% among 370,000 | activation, % at 7 µM | Kallikrein-7 (Homo sapiens), P49862 | purified proKLK7, EDANS-DABCYL substrate fluorescence; 100% is mature enzyme control, 0% vehicle | AID 652039, 2013;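 active = activation above the mean of all tested compounds plus 3 SD, computed per campaign excluding outliers beyond control limits, cut at about 13% in these data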
PLC-beta3 inh = human PLC-beta3 inhibitors, primary screen, biochemical, fluorescence; Purified PLC-beta3, fluorogenic substrate; inhibition, % at 12.2 µM; hit rate 0.18% among 370,000; in the data active = inhibition above about 11%
Tn6 DDE FP = inhibitors of Tn6 peptide binding to fibrin DD(E), primary screen, biochemical, fluorescence polarization, human fibrin, Tn6 probe; Fibrinogen beta chain (Homo sapiens), P02675; hit rate 0.21% among 370,000; Fibrin DD(E) TRITC-Tn6 fluorescence polarization displacement; inhibition, % at 8.3 µM; AID 720509, 2013;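 active = inhibition above a per-campaign cutoff: mean of compounds within control limits plus 3 SD, cut at about 15% in these data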
DDE Tn7 confirm = inhibitors of Tn7 peptide binding to fibrin DD(E), confirmation, biochemical, fluorescence polarization, human fibrin, Tn7 probe; shares compounds with Tn7 DDE FP; inhibition, % at 8.3 µM; hit rate 5% among 460; FP displacement of TRITC-Tn7 peptide from DD(E); 0% set at plate's compound-well median;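 active = inhibition above the campaign cutoff, the mean of compounds within control limits plus 3 SD, cut at about 14% in these data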;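 note: displacers lower polarization since freed probe rises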
Tn7 DDE ctr = DD(E)-Tn7 binding inhibition, counter-screen. hit rate 3% among 460. inhibition, % at 8.3 µM. AID 720633. shares compounds with Tn7 DDE FP. fibrin DD(E), TRITC-Tn7 probe displacement, fluorescence polarization;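 active = inhibition above the cutoff, the mean of compounds lying between the control bounds plus 3 SD of those compounds, cut at about 17% in these data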
Tn6 DDE ctr = counter-screen for inhibitors of Tn6 peptide binding to fibrin DD(E). hit rate 2% among 680. TRITC-Tn6 fluorescence polarization displacement; 0% = median of compound wells, not DMSO. shares compounds with Tn6 DDE FP. inhibition, % at 8.3 µM;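 active = inhibition above the mean of test compounds lying between the control limits plus 3 SD of those, cut at about 14% in these data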
DDE Tn6 confirm = inhibitors of Tn6 peptide binding to fibrin DD(E), confirmation, biochemical, fluorescence polarization, human fibrin, Tn6 probe; shares compounds with Tn6 DDE FP; inhibition, % at 8.3 µM; FP displacement of TRITC-Tn6 peptide from DD(E); 0% = per-plate median of test wells; hit rate 10% among 680;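 active = inhibition above the mean of compounds lying within the control limits plus 3 SD, cut at about 16% in these data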
A number is an active result. A selection: hits, their analogues and other compounds. The true share with any hit is near 3%.

For CCOC(=O)CC[C@@H]1CC[C@]2(CCCN(Cc3ccccn3)C2)O1 the results were PLC-gamma1 inh inactive, Tn7 DDE FP inactive, KLK7 zymogen act inactive, PLC-beta3 inh inactive and Tn6 DDE FP inactive.
CCNC(=O)C1OC(n2cnc3c(N)ncnc32)C(O)C1O (centres undefined) was read as NRP1-CendR mod inactive, PLC-gamma1 inh inactive, Tn7 DDE FP inactive, KLK7 zymogen act inactive, PLC-beta3 inh inactive, Tn6 DDE FP 15.6, Tn6 DDE ctr inactive and DDE Tn6 confirm inactive.
Screening Cc1cccc(OP(N)(N)=O)c1C returned NRP1-CendR mod inactive, PLC-gamma1 inh inactive, Tn7 DDE FP inactive, KLK7 zymogen act inactive, PLC-beta3 inh inactive and Tn6 DDE FP inactive.
O=[N+]([O-])c1ccc(N2CCCCCC2)c2nonc12 was read as NRP1-CendR mod inactive, PLC-gamma1 inh inactive, Tn7 DDE FP inactive, KLK7 zymogen act inactive, PLC-beta3 inh inactive, Tn6 DDE FP 84.7, Tn6 DDE ctr inactive and DDE Tn6 confirm 65.6.
C[n+]1c(-c2ccccc2)c2cc(N)ccc2c2ccc(N)cc21 was read as NRP1-CendR mod 55.9, PLC-gamma1 inh inactive, Tn7 DDE FP 21.7, KLK7 zymogen act inactive, PLC-beta3 inh inactive, Tn6 DDE FP 49.1, DDE Tn7 confirm inactive, Tn7 DDE ctr 124.4, Tn6 DDE ctr inactive and DDE Tn6 confirm 124.4.
CC(C)(C)n1nnnc1C1CN=C(c2ccccc2)c2ccccc2N1 (centres undefined) was read as PLC-gamma1 inh inactive, Tn7 DDE FP inactive, KLK7 zymogen act inactive, PLC-beta3 inh inactive and Tn6 DDE FP inactive.
Screening COc1cccc2c1C(=O)c1c(O)c3c(c(O)c1C2=O)CC(O)(C(C)=NO)CC3OC1CC(N)C(O)C(C)O1 (centres undefined) returned NRP1-CendR mod inactive, PLC-gamma1 inh inactive, Tn7 DDE FP 20.8, KLK7 zymogen act inactive, PLC-beta3 inh inactive, Tn6 DDE FP active, DDE Tn7 confirm inactive, Tn7 DDE ctr 93.2, Tn6 DDE ctr inactive and DDE Tn6 confirm 93.2.
